Measurements: ChEMBL document CHEMBL3352517, “Anti-inflammatory ursane- and oleanane-type triterpenoids from Vitex negundo var. cannabifolia” (J Nat Prod, 2014)

Columns and labels:
RAW264.7 [1] = assay: (§1) Cytotoxicity against mouse RAW264.7 cells assessed as cell viability at 40 uM by MTT assay; type: cell-based; conditions: raw264.7, 40 µM
RAW264.7 [2] = assay: Anti-inflammatory activity in mouse RAW264.7 cells assessed as inhibition of lipopolysaccharide-induced nitric oxide production incubated for 24 hrs by Griess reagent based assay; type: functional, cell-based; conditions: RAW264.7, 24 h
How it was run: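 LPS-stimulated RAW 264.7 macrophages; NO production read by Griess assay; inhibition expressed as IC50 (μM).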

RAW264.7 [3] = assay: Anti-inflammatory activity in mouse RAW264.7 cells assessed as inhibition of lipopolysaccharide-induced nitric oxide production at 80 uM incubated for 24 hrs by Griess reagent based assay; type: functional; conditions: RAW264.7, 24 h
[4] = as §1; type: cell-based; conditions: RAW264.7 cells, read-out: Activity

| IC50 (RAW264.7 [2]) | SMILES | Activity (RAW264.7 [1]) | inhibition at 80 µM (RAW264.7 [3]) | viability at 40 µM [4] |
| --- | --- | --- | --- | --- |
| 24.9 µM | C[C@@H]1CC[C@]2(C(=O)O)CC[C@]3(C)C(=CC[C@@H]4[C@@]5(C)C[C@@H](O)[C@H](O)C(C)(C)[C@@H]5CC[C@]43C)[C@@H]2[C@]1(C)O [TOMENTIC ACID] | Non-toxic | – | – |
| – | C[C@H]1[C@H](C)CC[C@@]23CC[C@@]4(C)[C@]5(C)CC[C@H]6C(C)(C)[C@H](O)[C@H](O)C[C@]6(C)[C@H]5CC(=O)[C@]4(OC2=O)[C@H]13 | Non-toxic | < 50% | – |
| – | C[C@@H]1[C@@H]2C[C@@]3(CC[C@]4(C)[C@@H]5[C@@H]3[C@]1(C)O[C@]5(O)C[C@@H]1[C@@]3(C)C[C@@H](O)[C@@H](O)C(C)(C)[C@@H]3CC[C@]14C)C(=O)O2 | Non-toxic | < 50% | – |
| – | C[C@@H]1CC[C@]2(C(=O)O)CC[C@]3(C)C(=CC[C@@H]4[C@@]5(C)C[C@@H](O)[C@@H](O)C(C)(C)[C@@H]5CC[C@]43C)[C@@H]2[C@]1(C)O [EUSCAPHIC ACID] | Non-toxic | < 50% | – |
| – | C[C@H]1[C@H](C)CC[C@]2(C(=O)O)CC[C@]3(C)C(=CC[C@@H]4[C@@]5(C)C[C@@H](O)[C@@H](O)C(C)(C)[C@@H]5CC[C@]43C)[C@H]12 [PYGENIC ACID A] | – | – | < 70% |
| 26.1 µM | C=C1CC[C@]2(C(=O)O)CC[C@]3(C)C(=CC[C@@H]4[C@@]5(C)C[C@@H](O)[C@@H](O)C(C)(C)[C@@H]5CC[C@]43C)[C@@H]2[C@H]1C | Non-toxic | – | – |
| – | C[C@H]1[C@H](C)CC[C@]2(C(=O)O)CC[C@]3(C)C(=CC[C@@H]4[C@@]5(C)CC[C@H](O)C(C)(C)[C@@H]5CC[C@]43C)[C@H]12 [URSOLIC ACID] | – | – | < 70% |
| – | CC1(C)CC[C@@]23CC[C@@]4(C)[C@]5(C)CC[C@H]6C(C)(C)[C@H](O)[C@H](O)C[C@]6(C)[C@H]5CC(=O)[C@]4(OC2=O)[C@@H]3C1 | – | – | < 70% |
| 40.5 µM | CC1(C)CC[C@]2(C(=O)O)CC[C@]3(C)C(=CC[C@@H]4[C@@]5(C)C[C@@H](O)[C@@H](O)[C@](C)(CO)[C@@H]5CC[C@]43C)[C@@H]2C1 | Non-toxic | – | – |
| – | CC1(C)[C@@H]2C[C@@]3(CC[C@]4(C)[C@@H]5[C@@H]3[C@@H]1O[C@]5(O)C[C@@H]1[C@@]3(C)C[C@@H](O)[C@@H](O)C(C)(C)[C@@H]3CC[C@]14C)C(=O)O2 | Non-toxic | < 50% | – |
| 27.7 µM | CC1(C)CC[C@]2(C(=O)O)CC[C@]3(C)C(=CC[C@@H]4[C@@]5(C)C[C@@H](O)[C@@H](O)C(C)(C)[C@@H]5CC[C@]43C)[C@@H]2C1 | Non-toxic | – | – |
| – | CC1(C)[C@H](O)[C@H](O)C[C@]2(C)[C@H]3CC=C4[C@@H]5C[C@](C)(CO)CC[C@]5(C(=O)O)CC[C@@]4(C)[C@]3(C)CC[C@@H]12 | Non-toxic | < 50% | – |
| – | C[C@H]1[C@H](C)CC[C@]2(C(=O)O)CC[C@]3(C)C(=CC[C@@H]4[C@@]5(C)C[C@@H](O)[C@H](O)C(C)(C)[C@@H]5CC[C@]43C)[C@H]12 [COROSOLIC ACID] | – | – | < 70% |
| 34 µM | C[C@H]1[C@H](C)CC[C@@]23CC[C@]4(C)[C@](OC2=O)([C@H](O)C[C@@H]2[C@@]5(C)C[C@@H](O)[C@@H](O)C(C)(C)[C@@H]5CC[C@]24C)[C@H]13 | Non-toxic | – | – |

| SMILES | IC50 (RAW264.7 [2]) | Activity (RAW264.7 [1]) | inhibition at 80 µM (RAW264.7 [3]) | viability at 40 µM [4] |
| --- | --- | --- | --- | --- |
| O=c1c(O)c(-c2ccc(O)c(O)c2)oc2cc(O)cc(O)c12 [QUERCETIN] | 16.6 µM | – | – | – |
